This is an account of results in ChEMBL document CHEMBL3632606, “Structural Optimization of Indole Derivatives Acting at Colchicine Binding Site as Potential Anticancer Agents” (ACS Med Chem Lett, 2015).

pIC50: −log10 of the molar value. Activity calls are given as the source filed them. The rule behind the calls is not given here.

Data set [1] can be described thus: Half life in mouse liver microsomes at 2 uM by LC-MS/MS analysis. The class given is ADME.
Data set [2] relates to M14. Put plainly: Cytotoxicity against human M14 cells after 48 hrs by MTS assay. The class given is functional, cell-based. The note with it: M14, 48 h.
Data set [3] deals with PC-3. Put plainly: Cell cycle arrest in human PC3 cells assessed as accumulation at G2/M phase at 10 nM after 24 hrs using propidium iodide staining by flow cytometry analysis. Type of data set: functional, cell-based. In a few lines:
(§1)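 Cells treated with test agents for 24 h, then cell cycle distribution measured by flow cytometry; G2/M fraction compared with a vehicle-treated control group; N = 3.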

Data set [4] concerns A-375. The data set can be described thus: Cytotoxicity against human A375 cells after 48 hrs by MTS assay. The class given is functional, cell-based. The note with it: A-375, 48 h.
Data set [5] relates to A-375. Put plainly: Cell cycle arrest in human A375 cells at 10 nM after 24 hrs using propidium iodide staining by flow cytometry analysis. Type of data set: functional, cell-based. The method, boiled down: as §1
In data set [6] the target is Tubulin (Sus scrofa) (UniProt P02554+P02550). The data set can be described thus: Inhibition of porcine tubulin polymerization measured every 1 min for 60 mins. The class given is protein assay. In a few lines:
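In vitro microtubule polymerization run with test agents at 5 or 10 μM. Vehicle, paclitaxel (5 μM) and colchicine (5 μM) were run as controls under the same conditions. Curves are from a representative experiment.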

In data set [7] the test system is DU-145. The data set can be described thus: Cytotoxicity against human DU145 cells after 48 hrs by MTS assay. The class given is functional, cell-based. The conditions noted are these: DU-145, 48 h.
The test system of data set [8] is PC-3. The data set can be described thus: Cytotoxicity against human paclitaxel-resistant PC3 cells after 48 hrs by MTS assay. The note with it: PC-3, 48 h. The class given is functional, cell-based.
Data set [9] deals with DU-145. Put plainly: Cytotoxicity against human paclitaxel-resistant DU145 cells after 48 hrs by MTS assay. The class given is functional, cell-based. The note with it: DU-145, 48 h.
Data set [10] deals with PC-3. Put plainly: Cytotoxicity against human PC3 cells after 48 hrs by MTS assay. Type of data set: functional, cell-based. The conditions noted are these: PC-3, 48 h.
Data set [11] is described as follows: Half life in human liver microsomes at 2 uM by LC-MS/MS analysis. Type of data set: ADME.
Data set [12] is described as follows: Cytotoxicity against human M14/LCC6R1 cells after 48 hrs by MTS assay. The class given is functional, cell-based. The conditions noted are these: M14/LCC6R1, 48 h.
Data set [13] concerns A-375. Put plainly: Cell cycle arrest in human A375 cells assessed as accumulation at G2/M phase at 50 nM after 24 hrs using propidium iodide staining by flow cytometry analysis (reference value: 4 +/- 0.5%). Type of data set: functional. The method, boiled down: as §1
Data set [14] can be described thus: Cytotoxicity against human PPC1 cells after 48 hrs by MTS assay. The class given is functional, cell-based. The conditions noted are these: PPC-1, 48 h.
A short description of data set [15]: Cytotoxicity against human WM164 cells after 48 hrs by MTS assay. The class given is functional, cell-based. The conditions noted are these: WM164, 48 h.
For data set [16], the system named is LNCaP. The data set can be described thus: Cytotoxicity against human LNCAP cells after 48 hrs by MTS assay. The class given is functional, cell-based.
A short description of data set [17]: Lipophilicity, log P of the compound. The class given is physicochemical. The note with it: octanol/water.

Sequence of Tubulin (Sus scrofa) (P02550 whole entry, looked up): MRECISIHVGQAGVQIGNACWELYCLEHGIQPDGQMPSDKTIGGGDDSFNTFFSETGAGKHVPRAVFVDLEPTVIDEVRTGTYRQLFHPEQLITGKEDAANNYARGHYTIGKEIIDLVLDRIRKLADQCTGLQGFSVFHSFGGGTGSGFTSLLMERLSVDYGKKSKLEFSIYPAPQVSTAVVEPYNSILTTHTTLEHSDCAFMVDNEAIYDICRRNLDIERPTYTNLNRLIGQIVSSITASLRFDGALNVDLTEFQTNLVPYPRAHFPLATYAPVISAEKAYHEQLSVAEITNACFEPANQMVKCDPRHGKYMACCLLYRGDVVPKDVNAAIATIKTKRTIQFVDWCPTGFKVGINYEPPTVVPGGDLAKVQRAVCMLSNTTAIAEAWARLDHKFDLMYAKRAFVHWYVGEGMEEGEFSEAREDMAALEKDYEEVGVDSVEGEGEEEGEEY
Sequence of Tubulin (Sus scrofa) (P02554 whole entry, looked up): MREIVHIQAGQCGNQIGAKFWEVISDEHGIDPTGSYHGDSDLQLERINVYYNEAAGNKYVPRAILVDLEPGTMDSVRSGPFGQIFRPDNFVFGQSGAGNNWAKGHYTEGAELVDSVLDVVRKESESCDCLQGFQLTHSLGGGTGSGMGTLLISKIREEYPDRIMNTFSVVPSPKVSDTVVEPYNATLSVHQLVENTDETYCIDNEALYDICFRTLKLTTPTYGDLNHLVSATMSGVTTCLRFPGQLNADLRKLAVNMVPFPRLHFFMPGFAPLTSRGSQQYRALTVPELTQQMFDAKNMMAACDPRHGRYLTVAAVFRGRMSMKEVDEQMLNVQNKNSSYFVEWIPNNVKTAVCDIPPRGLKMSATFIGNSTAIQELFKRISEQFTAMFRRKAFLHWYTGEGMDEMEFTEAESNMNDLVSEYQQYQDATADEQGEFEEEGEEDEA

With `COc1cc(-c2nccc3[nH]c(-c4cccc5[nH]ccc45)nc23)cc(OC)c1OC`, the half-life at 2 µM in [1] worked out at 10.5 min; in data set [11] it was 33.1 min. Also, the pIC50 in data set [2] was 7.85; in data set [4] it was 8.52; in data set [7], 7.85; in data set [8] it was 7.92; in [9], 7.77; in data set [10], 8.15. Moreover, in [12], the pIC50 was 7.60. The result in data set [3] was Active. The outcome in [5] was inactive. Also, the inhibition entry in data set [6] was “Dose-dependent effect”. Besides, in data set [13], the Activity is reported as 42%.
Turning to `COc1cc(-c2nccc3[nH]c(-c4ccc5cc[nH]c5c4)nc23)cc(OC)c1OC`, the figures for the half-life at 2 µM in data set [1] and in data set [11] were 27.7 min and 56.3 min, respectively. Also, the negative-log IC50 (pIC50) in data set [2] is 7.80; in [4], 8.52; in data set [7] it was 7.92; in data set [8], 7.89; in [9], 7.92; in [10], 8.10. The molecule further showed a pIC50 in data set [12] of 7.28. Also, the result in data set [3] was Active. For the same molecule, the result in [5] was inactive. Further, the inhibition result in [6] is “Dose-dependent effect”. The Activity in data set [13] is given as 65.9%.
For `c1cc2ccc(-c3ccc4[nH]ccc4c3)cc2c(-c2ccc3[nH]ccc3c2)n1`, the pIC50 in data set [2] is 6.95; in [14], 7.32; in [4], 7.03; in [15], 6.83; in data set [16] it was 7.01; in data set [7] it was 6.95. The molecule further gave a pIC50 in [10] of 7.14.
`COc1cc(-c2ccc3ccnc(-c4cc(OC)c(OC)c(OC)c4)c3c2)cc(OC)c1OC`: the pIC50 in [2] was 5.01; in [4] it was 4.97; in data set [15] it was 5.18.
Regarding `COc1cc(-c2nccc3[nH]c(-c4cccc5cc[nH]c45)nc23)cc(OC)c1OC`, the pIC50 is 7.55 in [2]; 7.62 in data set [4]; 6.75 in data set [7]; 7.19 in data set [8]; under 4.52 in [9]; 7.37 in [10]. The molecule further had a pIC50 in [12] of 7.28.
For the molecule `COc1cc(C(=O)c2cccc(-c3cc4ccccc4[nH]3)c2)cc(OC)c1OC`, the logP in [17] turned out to be 4.14. The molecule also had a pIC50 in [10] of 7.55. The same molecule had a half-life at 2 µM in [11] of 24 min.
`COc1cc(-c2nccc3[nH]c(-c4cccc5ccn(S(=O)(=O)c6ccccc6)c45)nc23)cc(OC)c1OC`: the pIC50 in data set [2] was 6.33; in [4], 6.26; in [7] it was 5.99; in data set [8], 6.28; in data set [9], under 4.52; in data set [10], 6.21. Also, the pIC50 in data set [12] is 6.26.
Turning to `COc1cc(-c2nccc3[nH]c(-c4cc5ccccc5[nH]4)nc23)cc(OC)c1OC`, the pIC50 is 6.79 in [2]; 6.76 in [4]; 5.77 in data set [7]; 6.92 in data set [8]; 5.69 in data set [9]; 6.77 in data set [10]. The molecule further showed a pIC50 in data set [12] of 6.72.
Turning to `Fc1ccc(-c2ccc3ccnc(-c4ccc(F)cc4)c3c2)cc1`, the pIC50 in data set [2], in data set [14], in data set [4], in [15], in data set [16] and in data set [7] was under 4.52 each time. Moreover, the pIC50 in [10] was under 4.52.
Turning to `O=S(=O)(c1ccccc1)n1ccc2c(-c3nc4c(Br)nccc4[nH]3)cccc21`, the pIC50 in data set [2], in data set [4], in data set [7], in data set [8], in data set [9] and in [10] was under 4.52 each time. This molecule had a pIC50 in data set [12] of under 4.52.
Consider `COc1cc(-c2nccc3c2NC(c2cccc4cc[nH]c24)N3)cc(OC)c1OC` (stereo not drawn), for which the pIC50 was 5.97 in data set [2]; 6.01 in data set [4]; 5.60 in data set [7]; 6.16 in data set [8]; 5.44 in [9]; 5.91 in [10]. In addition, the pIC50 in data set [12] was 6.01.
`Fc1ccc(-c2nccc3ccc(-c4ccc5[nH]ccc5c4)cc23)cc1`: the half-life at 2 µM in [1] worked out at 2 min; in data set [11], 30.7 min. In addition, the negative logarithm of the IC50 (pIC50) in data set [2] was 7.31; in [14] it was 7.55; in data set [4] it was 7.18; in data set [15], 7.48; in data set [16], 7.42; in data set [7] it was 7.33. For the same molecule, in data set [10], the pIC50 was 7.59.
As to `COc1cc(-c2nccc3ccc(-c4ccc5[nH]ccc5c4)cc23)cc(OC)c1OC`, the figures for the half-life at 2 µM in data set [1] and in [11] were 2.1 min and 38.9 min, respectively. Besides, the pIC50 was 7.13 in [2]; 7.21 in [14]; 6.03 in data set [4]; 6.64 in data set [15]; 7.09 in [16]; 7.04 in data set [7]. The pIC50 in data set [10] is 7.19. The logP in [17] was determined as 4.63.
Turning to `COc1cc(-c2nccc3[nH]c(-c4cccc5c4ccn5S(=O)(=O)c4ccccc4)nc23)cc(OC)c1OC`, the pIC50 in data set [2] was 6.17; in [4] it was 6.58; in data set [7], 6.39; in data set [8], 6.24; in [9], 6.49; in [10], 6.02. Also, the pIC50 in [12] is 6.14.
As to `COc1cc(-c2nccc3[nH]c(-c4ccc5[nH]ccc5c4)nc23)cc(OC)c1OC`, the half-life at 2 µM in [1] amounted to 16.1 min; in data set [11], 45.4 min. The negative-log IC50 (pIC50) in data set [2] was 7.28; in data set [4] it was 7.66; in [7], 6.92; in [8], 7.47; in data set [9], 6.79; in data set [10] it was 7.57. The pIC50 in data set [12] is 6.94.
Consider `COc1cc(-c2nccc3[nH]c(-c4c[nH]c5ccccc45)nc23)cc(OC)c1OC`, for which the negative-log IC50 (pIC50) in data set [2] is 7.59; in data set [4], 7.80; in data set [7], 6.65; in data set [8] it was 8.15; in [9] it was 7.13; in data set [10] it was 7.57. Further, the pIC50 in data set [12] was 7.06.
